The values that follow come from ChEMBL document CHEMBL3352597, “Heck products of parthenolide and melampomagnolide-B as anticancer modulators that modify cell cycle progression” (Eur J Med Chem, 2014).

Series [1] in a line: Solubility in serum (unknown origin). The format is ADME.
Series [2] can be described thus: Anticancer activity against human BT549 cells assessed as growth inhibition at 10^-5 M. The note with it: BT-549, read-out: GI. The format is functional. Put shortly: (§1)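 NCI-60 human tumour cell line panel screened at a single concentration of 10^-5 M; value is percent growth inhibition relative to untreated growth.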
The next series concerns CCRF-CEM. The experiment in a line: Anticancer activity against human CCRF-CEM cells assessed as growth inhibition at 10^-5 M. The format is functional. The note with it: read-out: GI. Put shortly: as §1
Series [3] concerns Oocyte. Nature of the series: Induction of immature stage VI Xenopus oocyte maturation assessed as spontaneous maturation measured as germinal vesicle (nuclear) breakdown at 100 uM after overnight incubation. The format is functional, cell-based. Put shortly: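 Isolated Xenopus oocytes (20 per well) incubated overnight with compound in DMSO at 100 μM final, no progesterone. The next morning, GVBD is scored as a white spot at the animal pole. Rate is expressed relative to DMSO controls, where 2.0 means spontaneous maturation.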

Series [4] has as its system Xenopus. Nature of the series: Induction of progesterone-independent of MPF activation in immature stage VI Xenopus oocyte by Western blot analysis. Put shortly:
(§2)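 Oocytes treated with DMSO or compound without progesterone, harvested when 50% of treated oocytes completed GVBD, sorted by GVBD status. Lysates run on 10% gel and blotted with phospho-MAPK Thr202/Tyr204 and phospho-Cdc2 Tyr15 antibodies (1:1000), with tubulin as loading control. MPF activation read as Cdc2 dephosphorylation.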
(In western blotting, separated proteins are transferred to a membrane and probed.)

The test system of series [5] is Xenopus. The experiment in a line: Induction of progesterone-independent of MAPK activation in immature stage VI Xenopus oocyte by Western blot analysis. In outline: as §2
A short description of series [6]: Anticancer activity against human RPMI8226 cells assessed as growth inhibition at 10^-5 M. The format is functional. The following applies: RPMI-8226, read-out: GI. In outline:
as §1

The nature of series [7]: Anticancer activity against human PC3 cells assessed as growth inhibition at 10^-5 M. The note with it: PC-3, read-out: GI. The format is functional. In outline:
as §1

The subject of another series is K562. The experiment in a line: Anticancer activity against human K562 cells assessed as growth inhibition at 10^-5 M. The format is functional. The following applies: read-out: GI. In outline:
as §1

The nature of series [8]: Anticancer activity against human MOLT4 cells assessed as growth inhibition at 10^-5 M. The format is functional. The following applies: MOLT-4, read-out: GI. In outline:
as §1

A further series deals with HL-60(TB). Nature of the series: Anticancer activity against human HL-60(TB) cells assessed as growth inhibition at 10^-5 M. The format is functional. The following applies: read-out: GI. In outline: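 NCI 60 panel initial screen at a single concentration of 10^-5 M. Value is reported as percent growth inhibition of the cell line.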
In a further series the test system is MCF7. The experiment in a line: Anticancer activity against human MCF7 cells assessed as growth inhibition at 10^-5 M. The format is functional. The note with it: read-out: GI. Put shortly: as §1
Series [9] has as its system Oocyte. Nature of the series: Induction of immature stage VI Xenopus oocyte maturation assessed as stimulation of progesterone-mediated maturation measured as germinal vesicle (nuclear) breakdown after overnight incubation. The following applies: Xenopus laevis. The format is functional, cell-based.

The structures appear in SMILES notation. pEC50: −log10 of the molar value. ≈ marks a conversion by molar mass, not a printed value. Calls of active or inactive are those of the source. No cut-off for these calls is given here.

The term solubility denotes how much of the substance goes into solution per volume. Regarding `C=C1C(=O)O[C@@H]2C3O[C@]3(C)CC/C=C(\C)CC[C@@H]12` (stereo not given in full), the solubility in series [1] was found to be 169 µM (≈ 42 µg/mL).

On to `C[C@@]12CC/C=C(/CO)CC[C@@H]3/C(=C\c4ccccc4Br)C(=O)O[C@@H]3[C@@H]1O2`, for which the inhibition of growth at 10 µM was 24.2% in series [2] and 28.5% in the series with CCRF-CEM. Besides, in the series on Oocyte [3], the result was Active.

In general, pEC50 refers to the EC50 on a negative log10 scale, so that one unit is a factor of ten. Consider `C/C1=C\CC[C@@]2(C)O[C@@H]2[C@H]2OC(=O)/C(=C/c3ccccc3Br)[C@@H]2CC1`, for which the outcome with Xenopus [4], in the series with Xenopus [5] and with Oocyte [3] was Active. The inhibition of growth at 10 µM in series [6] is 21.3%; in [7], 42.3%; with CCRF-CEM it was 22.3%; in the series on K562, 28.1%; in series [8] it was 31.2%; in the series with HL-60(TB), 34.1%. Further, the inhibition of growth at 10 µM in the series with MCF7 is 24.3%. The pEC50 in the series on Oocyte [9] was 5.22.
